Legend:
[1] = target: bullfrog sympathetic ganglia SPR (bfSPR) (Aquarana catesbeiana, UniProt Q98982); assay: Whole cell recording of M-type K+ current; type: cell-based; conditions: for inhibition of IM: single bullfrog sympathetic neurons
[2] = Fluorophore spectral analysis; type: physicochemical; conditions: 10 nM in PBS, pH 7.4
Summary of the method: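 Fluorophore-labelled substance P conjugates were analysed in a spectrofluorometer at 10 nM in PBS, pH 7.4, as solvent. Excitation and emission spectra were recorded for each conjugate, and peak wavelengths were read from the curves.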

Sequence of bullfrog sympathetic ganglia SPR (bfSPR) (Q98982 whole entry): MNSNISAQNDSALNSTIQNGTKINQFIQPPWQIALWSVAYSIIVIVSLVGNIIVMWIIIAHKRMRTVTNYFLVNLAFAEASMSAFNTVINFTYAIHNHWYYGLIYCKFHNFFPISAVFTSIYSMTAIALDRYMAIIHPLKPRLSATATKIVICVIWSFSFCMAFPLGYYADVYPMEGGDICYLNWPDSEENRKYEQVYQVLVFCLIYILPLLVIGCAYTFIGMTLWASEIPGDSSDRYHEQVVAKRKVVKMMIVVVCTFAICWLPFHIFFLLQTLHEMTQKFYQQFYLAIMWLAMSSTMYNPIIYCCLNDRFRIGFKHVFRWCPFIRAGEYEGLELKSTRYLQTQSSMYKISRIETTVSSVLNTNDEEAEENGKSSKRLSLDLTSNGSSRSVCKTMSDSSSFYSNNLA

| inhibition of IM ([1]; 100 nM, 0.1 µM) | inhibition of IM ([1]; 1 μM) | Compound | inhibition at 0.1 µM ([1]; read-out: inhibition of IM) [%] | peak excitation [2] [nm] | peak of the emission curve [2] [nm] |
| --- | --- | --- | --- | --- | --- |
|  |  | CSCC[C@H](NC(=O)[C@H](CC(C)C)NC(=O)CNC(=O)[C@H](Cc1ccccc1)NC(=O)[C@H](Cc1ccccc1)NC(=O)[C@H](CCC(N)=O)NC(=O)[C@H](CCC(N)=O)NC(=O)[C@@H]1CCCN1C(=O)[C@H](CCCCN)NC(=O)[C@@H]1CCCN1C(=O)[C@@H](N)CCCN=C(N)N)C(N)=O [SP, reference compound] | ~70 |  |  |
| did not inhibit IM | did not inhibit IM | Alexa 488-SP: Substance P with Alexa 488 covalently linked at Lys3; Molecular Probes product S-13426 |  | 490 | 515 |
|  |  | fluorescein-SP: Substance P with fluorescein covalently linked at Lys3; Molecular Probes product S-13424 |  | 495 | 520 |

Reference: article PMC33344 (BMC Chemical Biology, 2001)
